Laboratory results reported in ChEMBL document CHEMBL1154840, “New pyrazoles incorporating pyrazolylpyrazole moiety: synthesis, anti-HCV and antitumor activity” (Eur J Med Chem, 2010).
Converted amounts (≈) assume the structure as drawn. The source made the active and inactive calls. No cut-off for these calls is given here.

How the values were obtained:
[1] = system: Radical scavenging activity; experiment: Antioxidant activity against DPPH radical scavenging activity after 30 mins by ELISA; format: functional; design: concentration or dose not given beside the values
Outline: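 DPPH radical scavenging. Compounds were dissolved in DMSO and serially diluted, 0.0–100 μM/ml. 10 µl was added to 90 µl of 100 µM DPPH in methanol and incubated 30 min at 37 °C in the dark. Decrease in absorbance was read at 515 nm. % reduction = [(A_B − A_A)/A_B] × 100, against a DMSO/DPPH blank. Triplicate.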

Hepacivirus hominis = experiment: Inhibition of HCV […] by quantitative RT-PCR
Outline: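 HCV replicon cells, 1×10^4 per well, were plated and the next day exposed to serially diluted compounds in DMEM with 2% FBS and 0.5% DMSO at 37 °C. Total RNA was extracted and HCV RNA copy number was measured by quantitative RT-PCR. Five replicates per point; MIC reported.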

[2] = molecular target: DNA topoisomerase 2-alpha (Mus musculus) (UniProt Q01320); experiment: Inhibition of mouse DNA topoisomerase 2 assessed as relaxation of supercoiled pBR322 plasmid DNA after 1 hr by electrophoresis relative to etoposide
Outline: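 Topoisomerase II was purified from P388 cells. 0.125 μg supercoiled pBR-322 DNA was incubated with 1 unit of enzyme at 30 °C for 1 h in 50 mM Tris–HCl pH 8.0, 100 mM KCl, 10 mM MgCl2, 0.5 mM DTT, 1 mM ATP and 30 μg/ml BSA. Products were resolved on 0.7% agarose in TBE and stained with ethidium bromide.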

MC-38 [3] = experiment: Growth inhibition of mouse Colon 38 cells after 72 hrs by sulforhodamine B assay relative to etoposide; format: functional
Outline: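 Exponentially growing cells were seeded on day 0. Graded drug concentrations were added on day 1, followed by 72 h at 37 °C. Cell number was estimated by SRB assay, with a separate day-1 count. GI50 is the concentration giving a 50% reduction in net protein increase versus control.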

[4] = Antioxidant activity against peroxynitrite-induced tyrosine nitration after 15 mins by HPLC; format: functional
Outline: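 Tyrosine (100 μM) was reacted with equimolar peroxynitrite and increasing compound concentrations (0–300 μM) in 100 mM phosphate buffer pH 7.4 at 37 °C for 15 min. 3-Nitrotyrosine formation was measured by reverse-phase C18 HPLC using a methanol/water/HCl and acetonitrile/water/HCl mobile phase. IC50 reported.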

MC-38 [5] = experiment: Antitumor activity against mouse Colon 38 cells xenografted in C57BL/6 mouse assessed as tumor volume at 3 mg/kg, iv administered as a single dose; format: functional, organism-based; design: dose 3 mg/kg
Outline: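 Female C57BL/6 mice, 6 weeks old, were inoculated s.c. in the flank with about 30 mg Colon 38 tumor tissue. When tumors reached approximately 300 mm³ (day 1), mice were randomized, n = 5 per group. Compound in 5% glucose was given as a single i.v. tail-vein dose on day 1; controls received 5% glucose. Tumor volume = ([…])/2; body weight also recorded.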

[6] = system: Measles virus (SSPE virus); experiment: Antiviral activity against measles virus infected in hamster brain assessed as inhibition of subacute sclerosing panencephalitis dosed intracranially by HPLC
Mus musculus [7] = experiment: Toxicity in mouse Colon 38 cells xenografted C57BL/6 mouse assessed as mortality at 3 mg/kg, iv administered as a single dose; format: organism-based, MC-38; design: dose 3 mg/kg, route intravenous; details: in vivo
Mus musculus [8] = experiment: Toxicity in mouse Colon 38 cells xenografted C57BL/6 mouse assessed as body weight change at 3 mg/kg, iv administered as a single dose; format: organism-based, MC-38; design: dose 3 mg/kg, route intravenous; details: in vivo
Outline: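 Female C57BL/6 mice, 6 weeks old, had about 30 mg of Colon 38 tumour tissue implanted s.c. in the flank. When tumours reached about 300 mm³ on day 1, mice were randomised into control and treatment groups (n = 5 each). Compound in 5% glucose was given once on day 1 by tail-vein i.v. injection; controls received 5% glucose. Body weight was tracked over subsequent days.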

DNA topoisomerase 2-alpha (Mus musculus), sequence (Q01320 whole entry): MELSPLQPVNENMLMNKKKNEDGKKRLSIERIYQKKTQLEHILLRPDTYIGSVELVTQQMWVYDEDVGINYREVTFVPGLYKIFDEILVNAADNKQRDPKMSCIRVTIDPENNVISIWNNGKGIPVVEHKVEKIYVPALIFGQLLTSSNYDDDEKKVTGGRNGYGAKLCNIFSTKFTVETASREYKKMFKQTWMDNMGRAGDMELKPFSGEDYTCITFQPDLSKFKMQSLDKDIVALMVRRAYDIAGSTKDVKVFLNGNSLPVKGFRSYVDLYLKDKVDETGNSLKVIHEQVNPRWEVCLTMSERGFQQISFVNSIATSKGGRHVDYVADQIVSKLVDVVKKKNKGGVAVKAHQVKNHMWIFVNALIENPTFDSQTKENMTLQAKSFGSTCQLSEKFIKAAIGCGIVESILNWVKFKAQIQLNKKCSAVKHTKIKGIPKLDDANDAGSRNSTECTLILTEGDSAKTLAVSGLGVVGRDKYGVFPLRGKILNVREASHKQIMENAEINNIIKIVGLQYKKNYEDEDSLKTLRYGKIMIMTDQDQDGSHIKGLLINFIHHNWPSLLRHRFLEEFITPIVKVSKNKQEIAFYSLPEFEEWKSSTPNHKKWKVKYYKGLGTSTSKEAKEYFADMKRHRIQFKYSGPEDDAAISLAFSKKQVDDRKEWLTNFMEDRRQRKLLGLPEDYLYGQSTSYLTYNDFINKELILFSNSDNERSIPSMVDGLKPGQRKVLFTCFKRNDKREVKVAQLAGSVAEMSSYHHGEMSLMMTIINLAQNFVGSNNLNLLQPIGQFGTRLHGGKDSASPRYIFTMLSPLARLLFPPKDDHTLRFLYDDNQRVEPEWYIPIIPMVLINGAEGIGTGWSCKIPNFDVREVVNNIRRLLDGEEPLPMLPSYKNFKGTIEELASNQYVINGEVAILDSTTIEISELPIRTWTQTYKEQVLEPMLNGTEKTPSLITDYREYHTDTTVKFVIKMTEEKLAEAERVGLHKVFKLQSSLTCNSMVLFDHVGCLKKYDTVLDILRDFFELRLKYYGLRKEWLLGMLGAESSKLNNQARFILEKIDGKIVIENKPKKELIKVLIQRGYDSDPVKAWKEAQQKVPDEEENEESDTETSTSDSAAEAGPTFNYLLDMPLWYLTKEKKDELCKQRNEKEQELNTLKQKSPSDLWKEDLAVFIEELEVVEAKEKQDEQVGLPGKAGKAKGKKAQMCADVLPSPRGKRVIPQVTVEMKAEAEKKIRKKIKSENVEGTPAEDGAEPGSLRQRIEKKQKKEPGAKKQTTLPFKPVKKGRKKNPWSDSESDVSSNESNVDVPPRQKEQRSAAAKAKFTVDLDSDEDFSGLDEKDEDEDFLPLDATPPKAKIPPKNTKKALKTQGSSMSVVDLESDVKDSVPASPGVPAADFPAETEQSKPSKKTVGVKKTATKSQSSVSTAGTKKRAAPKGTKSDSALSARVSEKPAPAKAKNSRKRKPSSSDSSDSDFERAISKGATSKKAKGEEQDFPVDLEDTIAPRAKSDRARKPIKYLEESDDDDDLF

Structure (SMILES) | Activity [1] [%] | MIC (Hepacivirus hominis) [µg/mL] | Ratio [2] | RatioGI50 (MC-38 [3]) | IC50 [4] [µM] | Activity (MC-38 [5]) | MIC [6] [µg/mL] | Activity (Mus musculus [7]) | Activity (Mus musculus [8])
Cc1ccc(-n2cc(C(=O)c3ccccc3)c(C(=O)c3cn(-c4ccccc4)nc3C(=O)/C=C/N(C)C)n2)cc1 | 94.9 | 0.181 (≈ 0.342 µM) | 150 | 150 | 42.2 | Active | 3.82 (≈ 7.21 µM) | Non-toxic | Non-toxic
CC(=O)c1nn(-c2ccccc2)cc1C(=O)c1nn(-c2ccc(Cl)cc2)cc1C(=O)c1ccccc1 | 97.7 | 0.147 (≈ 0.297 µM) | 261 | 260.9 | 32.2 | Active | 3.11 (≈ 6.29 µM) | Non-toxic | Non-toxic
CC(=O)c1nn(-c2ccccc2)cc1C(=O)c1nn(-c2ccc(C)cc2)cc1C(=O)c1ccccc1 | 94 | 0.322 (≈ 0.679 µM) | 38.4 | 38.46 | 44.1 | Active | 4.12 (≈ 8.68 µM) | Non-toxic | Non-toxic
CC(=O)c1nn(-c2ccccc2)cc1C(=O)c1nn(-c2ccccc2)cc1C(=O)c1nn(-c2ccc(C)cc2)cc1C(=O)c1ccccc1 | 96.9 | 0.149 (≈ 0.231 µM) | 261 | 260.6 | 34 | Active | 3.12 (≈ 4.84 µM) | Non-toxic | Non-toxic
CC(=O)c1nn(-c2ccccc2)cc1C(=O)c1nn(-c2ccccc2)cc1C(=O)c1nn(-c2ccccc2)cc1C(=O)c1ccccc1 | 95 | 0.171 (≈ 0.271 µM) | 151 | 150.8 | 42.1 | Active | 3.71 (≈ 5.89 µM) | Non-toxic | Non-toxic
CC(=O)c1nn(-c2ccc(C)cc2)cc1C(=O)c1ccccc1 | 95.8 | 0.159 (≈ 0.522 µM) | 189 | 188.7 | 37.8 | Active | 3.42 (≈ 11.3 µM) | Non-toxic | Non-toxic
CN(C)/C=C/C(=O)c1nn(-c2ccccc2)cc1C(=O)c1nn(-c2ccc(Cl)cc2)cc1C(=O)c1ccccc1 | 93 | 0.323 (≈ 0.587 µM) | 37.9 | 37.97 | 44.6 | Active | 4.15 (≈ 7.55 µM) | Non-toxic | Non-toxic
CC(=O)c1nn(-c2ccccc2)cc1C(=O)c1nn(-c2ccccc2)cc1C(=O)c1nn(-c2ccc(Cl)cc2)cc1C(=O)c1ccccc1 | 96.1 | 0.151 (≈ 0.227 µM) | 196 | 196.1 | 35.1 | Active | 3.2 (≈ 4.81 µM) | Non-toxic | Non-toxic
CN(C)/C=C/C(=O)c1nn(-c2ccccc2)cc1C(=O)c1nn(-c2ccccc2)cc1C(=O)c1ccccc1 | 94.7 | 0.291 (≈ 0.564 µM) | 143 | 142.9 | 44 | Active | 3.99 (≈ 7.74 µM) | Non-toxic | Non-toxic
Cc1ccc(-n2cc(C(=O)c3ccccc3)c(C(=O)/C=C/N(C)C)n2)cc1 | 96.6 | 0.15 (≈ 0.417 µM) | 260 | 260.4 | 34.2 | Active | 3.18 (≈ 8.84 µM) | Non-toxic | Non-toxic
Cc1c(C)c2c(c(C)c1O)CCC(C)(C(=O)O)O2 (centres undefined) [TROLOX] |  |  |  |  | 58.4 |  |  |  | 
CN(C)/C=C/C(=O)c1nn(-c2ccccc2)cc1C(=O)c1ccccc1 | 94.5 | 0.32 (≈ 0.926 µM) | 136 | 136.4 | 44 | Active | 4 (≈ 11.6 µM) | Non-toxic | Non-toxic
CC(=O)c1nn(-c2ccc(Cl)cc2)cc1C(=O)c1ccccc1 | 95.5 | 0.161 (≈ 0.496 µM) | 178 | 178.6 | 38.1 |  | 3.52 (≈ 10.8 µM) |  | 
CC(=O)c1nn(-c2ccccc2)cc1C(=O)c1nn(-c2ccc([N+](=O)[O-])cc2)cc1C(=O)c1ccccc1 | 96 | 0.155 (≈ 0.307 µM) | 195 | 194.8 | 36.6 | Active | 3.22 (≈ 6.36 µM) | Non-toxic | Non-toxic
CC(=O)c1nn(-c2ccccc2)cc1C(=O)c1ccccc1 | 95.2 | 0.162 (≈ 0.558 µM) | 168 | 168.5 | 39.5 | Active | 3.62 (≈ 12.5 µM) | Non-toxic | Non-toxic
CC(=O)c1nn(-c2ccc([N+](=O)[O-])cc2)cc1C(=O)c1ccccc1 | 98.2 | 0.144 (≈ 0.429 µM) | 261 | 260.9 | 31.5 | Active | 3.09 (≈ 9.21 µM) | Non-toxic | Non-toxic
O=C1O[C@H]([C@@H](O)CO)C(O)=C1O | 79 |  |  |  |  |  |  |  | 
